Target: Metabotropic glutamate receptor 5 (Homo sapiens, UniProt P41594)
Experiment: Displacement of [3H]M-MPEP from mGluR5 (unknown origin) at 1 uM measured after 60 mins relative to control
In short: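 Rat cerebrocortical membranes or membranes from A18 cells expressing human mGlu5a, incubated with [³H]M-MPEP and test compound at 1 µM in 50 mM Tris pH 7.6 with 2 mM MgCl₂ and 2 mM CaCl₂, 60 min at 25°C. Non-specific binding was taken with […]. Result is % displacement, run in duplicate or triplicate.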

Chain of Metabotropic glutamate receptor 5 (P41594 21-1212 limits assumed): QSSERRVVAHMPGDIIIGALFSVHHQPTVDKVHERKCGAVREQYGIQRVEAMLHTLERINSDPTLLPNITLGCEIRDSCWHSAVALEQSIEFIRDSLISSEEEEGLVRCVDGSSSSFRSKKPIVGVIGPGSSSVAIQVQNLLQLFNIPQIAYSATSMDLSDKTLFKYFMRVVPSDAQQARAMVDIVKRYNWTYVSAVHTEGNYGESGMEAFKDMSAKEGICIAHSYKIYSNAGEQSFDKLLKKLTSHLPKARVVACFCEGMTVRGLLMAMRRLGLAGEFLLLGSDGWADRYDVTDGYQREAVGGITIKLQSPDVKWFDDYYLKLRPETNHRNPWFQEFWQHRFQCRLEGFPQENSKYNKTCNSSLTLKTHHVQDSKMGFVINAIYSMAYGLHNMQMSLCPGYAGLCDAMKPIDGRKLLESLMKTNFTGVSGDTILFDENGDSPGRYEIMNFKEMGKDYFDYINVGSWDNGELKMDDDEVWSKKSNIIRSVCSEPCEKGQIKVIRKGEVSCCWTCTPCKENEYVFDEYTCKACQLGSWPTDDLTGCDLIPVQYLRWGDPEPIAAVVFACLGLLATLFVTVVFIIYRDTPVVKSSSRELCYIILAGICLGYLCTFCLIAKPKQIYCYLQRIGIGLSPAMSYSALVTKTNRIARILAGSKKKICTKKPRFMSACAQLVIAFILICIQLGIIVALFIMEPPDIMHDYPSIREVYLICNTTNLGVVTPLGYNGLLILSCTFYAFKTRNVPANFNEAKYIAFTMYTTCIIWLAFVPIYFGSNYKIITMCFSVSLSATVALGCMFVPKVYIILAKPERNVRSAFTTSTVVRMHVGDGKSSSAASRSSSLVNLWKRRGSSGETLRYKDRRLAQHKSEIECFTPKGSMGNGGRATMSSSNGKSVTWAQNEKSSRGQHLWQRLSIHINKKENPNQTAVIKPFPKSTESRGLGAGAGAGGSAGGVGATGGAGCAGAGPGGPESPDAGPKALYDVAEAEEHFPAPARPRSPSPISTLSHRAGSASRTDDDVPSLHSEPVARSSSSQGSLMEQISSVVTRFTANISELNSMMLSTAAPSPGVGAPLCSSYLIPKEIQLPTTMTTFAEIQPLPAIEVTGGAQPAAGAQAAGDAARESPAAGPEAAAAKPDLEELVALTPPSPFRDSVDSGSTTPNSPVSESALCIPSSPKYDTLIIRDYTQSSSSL

SMILES	inhibition [%]
O=S(=O)(c1ccccc1)c1cnc2ccccc2c1N1CCN(c2ccccc2)CC1	13.5
Cc1ccc(S(=O)(=O)c2cnc3cc(F)ccc3c2N2CCOCC2)cc1Cl	84
NS(=O)(=O)N1CCN(c2c(S(=O)(=O)c3cccc(F)c3)cnc3cc(F)ccc23)CC1	1.9
COc1ccc(S(=O)(=O)c2cnc3ccc(Cl)cc3c2N2CCOCC2)cc1OC	-2
Cc1cc(C)cc(S(=O)(=O)c2cnc3cc(F)ccc3c2N2CCOCC2)c1	58
Cc1ccc(S(=O)(=O)c2cnc3ccc(Cl)cc3c2N2CCOCC2)cc1C	90
O=S(=O)(c1cc(F)cc(F)c1)c1cnc2c(F)cccc2c1N1CCOCC1	52
Cc1cc(C)cc(S(=O)(=O)c2cnc3ccc(Cl)cc3c2N2CCOCC2)c1	14
N#Cc1ccc(S(=O)(=O)c2cnc3c(F)cccc3c2N2CCOCC2)cc1	6
O=S(=O)(c1ccc(Cl)cc1)c1cnc2cc(F)ccc2c1N1CCOCC1	50
COc1ccc(S(=O)(=O)c2cnc3c(F)cccc3c2N2CCOCC2)cc1	33
O=S(=O)(c1ccc(F)cc1)c1cnc2ccc(F)cc2c1N1CCOCC1	2
Cc1cc(C)cc(S(=O)(=O)c2cnc3cc(Cl)ccc3c2N2CCOCC2)c1	24
COc1ccc(S(=O)(=O)c2cnc3cc(Cl)ccc3c2N2CCOCC2)cc1OC	4
O=S(=O)(c1ccc(Cl)c(Cl)c1)c1cnc2ccc(Cl)cc2c1N1CCOCC1	63
O=S(=O)(c1ccc(F)c(F)c1)c1cnc2ccc(F)cc2c1N1CCOCC1	10
Cc1ccc(S(=O)(=O)c2cnc3c(F)cccc3c2N2CCOCC2)cc1F	73
COc1ccc(S(=O)(=O)c2cnc3cc(F)ccc3c2N2CCOCC2)cc1OC	5
O=S(=O)(c1cc(F)cc(F)c1)c1cnc2cc(F)ccc2c1N1CCOCC1	47.8 to 48
O=S(=O)(c1cc(Cl)cc(Cl)c1)c1cnc2cc(F)ccc2c1N1CCOCC1	74
Cc1ccc2ncc(S(=O)(=O)c3cc(Cl)cc(Cl)c3)c(N3CCOCC3)c2c1	70
Cc1ccc(S(=O)(=O)c2cnc3cc(Cl)ccc3c2N2CCOCC2)cc1C	87
O=S(=O)(c1ccc(Cl)cc1)c1cnc2ccc(F)cc2c1N1CCOCC1	78
Cc1ccc2ncc(S(=O)(=O)c3ccc(C#N)cc3)c(N3CCOCC3)c2c1	48

SMILES	inhibition [%]
CC1CCN(c2c(S(=O)(=O)c3cc(Cl)cc(Cl)c3)cnc3c(F)cccc23)CC1	82
O=S(=O)(c1cccc(F)c1)c1cnc2cc(F)ccc2c1N1CCSCC1	62.7
N#Cc1cccc(S(=O)(=O)c2cnc3cc(F)ccc3c2N2CCOCC2)c1	71 to 71.4
O=S(=O)(c1cc(F)cc(F)c1)c1cnc2ccc(Cl)cc2c1N1CCOCC1	7
COc1ccc2ncc(S(=O)(=O)c3ccc(OC)c(OC)c3)c(N3CCOCC3)c2c1	1
COc1ccc(S(=O)(=O)c2cnc3cc(Cl)ccc3c2N2CCOCC2)cc1	41
Cc1ccc2ncc(S(=O)(=O)c3ccc(Cl)cc3)c(N3CCOCC3)c2c1	89
Cc1ccc(S(=O)(=O)c2cnc3cc(Cl)ccc3c2N2CCOCC2)cc1Cl	87
O=S(=O)(c1ccc(Cl)cc1)c1cnc2cc(Cl)ccc2c1N1CCOCC1	55
Cc1ccc(S(=O)(=O)c2cnc3ccc(Cl)cc3c2N2CCOCC2)cc1Cl	53
Cc1ccc(S(=O)(=O)c2cnc3cc(Cl)ccc3c2N2CCOCC2)cc1	12
CC1CCN(c2c(S(=O)(=O)c3ccc(C#N)cc3)cnc3c(F)cccc23)CC1	86
Cc1ccc2ncc(S(=O)(=O)c3ccc(F)cc3)c(N3CCOCC3)c2c1	18
O=S(=O)(c1cccc(F)c1)c1cnc2cc(Cl)ccc2c1N1CCOCC1	32
CN1CCN(c2c(S(=O)(=O)c3ccccc3)cnc3ccccc23)CC1	7.7
Cc1ccc2ncc(S(=O)(=O)c3cc(F)cc(F)c3)c(N3CCOCC3)c2c1	34
O=S(=O)(c1ccc(F)c(Cl)c1)c1cnc2ccc(Cl)cc2c1N1CCOCC1	39
O=S(=O)(c1ccc(Cl)c(Cl)c1)c1cnc2cc(Cl)ccc2c1N1CCOCC1	86
O=S(=O)(c1cccc(F)c1)c1cnc2ccc(Cl)cc2c1N1CCOCC1	0
O=S(=O)(c1cc(Cl)cc(Cl)c1)c1cnc2cc(Cl)ccc2c1N1CCOCC1	85
N#Cc1cccc(S(=O)(=O)c2cnc3cc(Cl)ccc3c2N2CCOCC2)c1	73
COCC1CCN(c2c(S(=O)(=O)c3cc(F)cc(F)c3)cnc3cc(F)ccc23)CC1	83
COc1ccc2ncc(S(=O)(=O)c3cc(F)cc(F)c3)c(N3CCOCC3)c2c1	3

Results, then the compound that gave them:

inhibition [%]	SMILES
87	COc1ccc2ncc(S(=O)(=O)c3ccc(Cl)c(Cl)c3)c(N3CCC(C)CC3)c2c1
82	Cc1ccc(S(=O)(=O)c2cnc3ccc(C)cc3c2N2CCC(C)CC2)cc1
84	Cc1ccc(S(=O)(=O)c2cnc3ccc(Cl)cc3c2N2CCC(C)CC2)cc1C
90	CC1CCN(c2c(S(=O)(=O)c3ccc(Cl)cc3)cnc3cc(F)ccc23)CC1
26	COc1ccc(S(=O)(=O)c2cnc3ccc(C)cc3c2N2CCOCC2)cc1
91	Cc1ccc2ncc(S(=O)(=O)c3ccc(C)c(Cl)c3)c(N3CCC(C)CC3)c2c1
65	COc1cccc(S(=O)(=O)c2cnc3ccc(C)cc3c2N2CCOCC2)c1
95	CC1CCN(c2c(S(=O)(=O)c3ccc(F)c(Cl)c3)cnc3ccc(F)cc23)CC1
93	Cc1ccc(S(=O)(=O)c2cnc3c(F)cccc3c2N2CCC(C)CC2)cc1
26	CC1CCN(c2c(S(=O)(=O)c3ccc(F)cc3)cnc3c(F)cccc23)CC1
46	COc1ccc(S(=O)(=O)c2cnc3ccc(Cl)cc3c2N2CCC(C)CC2)cc1Cl
58	CC1CCN(c2c(S(=O)(=O)c3cccc(F)c3)cnc3ccc(Cl)cc23)CC1
91	Cc1ccc2ncc(S(=O)(=O)c3cccc(Cl)c3)c(N3CCC(C)CC3)c2c1
52	Cc1ccc2ncc(S(=O)(=O)c3cccc(C#N)c3)c(N3CCC(C)CC3)c2c1
93	Cc1ccc2ncc(S(=O)(=O)c3ccc(F)c(Cl)c3)c(N3CCC(C)CC3)c2c1
13	CC1CCN(c2c(S(=O)(=O)c3ccccc3)cnc3c(F)cccc23)CC1
90	COc1cccc(S(=O)(=O)c2cnc3ccc(F)cc3c2N2CCC(C)CC2)c1
55	Cc1ccc2ncc(S(=O)(=O)c3ccc(C#N)cc3)c(N3CCC(C)CC3)c2c1
72	COc1cccc(S(=O)(=O)c2cnc3cc(F)ccc3c2N2CCOCC2)c1
76	CC1CCN(c2c(S(=O)(=O)c3cccc(F)c3)cnc3ccc(F)cc23)CC1
91	CC1CCN(c2c(S(=O)(=O)c3ccc(F)cc3)cnc3cc(Cl)ccc23)CC1
91	Cc1ccc(S(=O)(=O)c2cnc3ccc(F)cc3c2N2CCC(C)CC2)cc1
54	COc1ccc(S(=O)(=O)c2cnc3ccc(F)cc3c2N2CCC(C)CC2)cc1OC
28	COc1ccc2ncc(S(=O)(=O)c3ccc(C)c(Cl)c3)c(N3CCOCC3)c2c1
65	COc1ccc2ncc(S(=O)(=O)c3ccccc3)c(N3CCOCC3)c2c1
92 to 92.4	CC1CCN(c2c(S(=O)(=O)c3cccc(C#N)c3)cnc3cc(F)ccc23)CC1

inhibition [%]	SMILES
93	COc1cccc(S(=O)(=O)c2cnc3cc(Cl)ccc3c2N2CCC(C)CC2)c1
87	COc1ccc2ncc(S(=O)(=O)c3cc(Cl)cc(Cl)c3)c(N3CCC(C)CC3)c2c1
40	CC1CCN(c2c(S(=O)(=O)c3ccccc3)cnc3ccc(F)cc23)CC1
90	COc1ccc2ncc(S(=O)(=O)c3ccc(C)cc3)c(N3CCC(C)CC3)c2c1
70.5	COCC1CCN(c2c(S(=O)(=O)c3cccc(F)c3)cnc3cc(F)ccc23)CC1
87	CC1CCN(c2c(S(=O)(=O)c3ccc(F)cc3)cnc3ccc(F)cc23)CC1
90	CC1CCN(c2c(S(=O)(=O)c3cccc(C#N)c3)cnc3ccc(Cl)cc23)CC1
92	CC1CCN(c2c(S(=O)(=O)c3cccc(Cl)c3)cnc3cc(Cl)ccc23)CC1
96	COc1cccc(S(=O)(=O)c2cnc3ccc(C)cc3c2N2CCC(C)CC2)c1
89	Cc1ccc(S(=O)(=O)c2cnc3cc(Cl)ccc3c2N2CCC(C)CC2)cc1Cl
24	Cc1ccc2ncc(S(=O)(=O)c3ccc(F)c(F)c3)c(N3CCOCC3)c2c1
72	Cc1ccc2ncc(S(=O)(=O)c3cc(F)cc(F)c3)c(N3CCC(C)CC3)c2c1
87	COc1cccc(S(=O)(=O)c2cnc3ccc(Cl)cc3c2N2CCC(C)CC2)c1
93	CC1CCN(c2c(S(=O)(=O)c3ccc(F)c(F)c3)cnc3c(F)cccc23)CC1
90	COc1ccc2ncc(S(=O)(=O)c3cccc(C#N)c3)c(N3CCC(C)CC3)c2c1
94	CC1CCN(c2c(S(=O)(=O)c3ccc(F)c(Cl)c3)cnc3cc(F)ccc23)CC1
79	Cc1ccc2ncc(S(=O)(=O)c3ccc(Cl)cc3)c(N3CCC(C)CC3)c2c1
27	COc1ccc2ncc(S(=O)(=O)c3ccc(F)cc3)c(N3CCC(C)CC3)c2c1
92	CC1CCN(c2c(S(=O)(=O)c3cccc(Cl)c3)cnc3ccc(Cl)cc23)CC1
90	CC1CCN(c2c(S(=O)(=O)c3ccc(F)c(F)c3)cnc3cc(Cl)ccc23)CC1
94	CC1CCN(c2c(S(=O)(=O)c3ccc(F)c(Cl)c3)cnc3cc(Cl)ccc23)CC1
79	COc1ccc(S(=O)(=O)c2cnc3cc(Cl)ccc3c2N2CCC(C)CC2)cc1
94	CC1CCN(c2c(S(=O)(=O)c3cccc(C#N)c3)cnc3cc(Cl)ccc23)CC1
83	Cc1cc(C)cc(S(=O)(=O)c2cnc3ccc(F)cc3c2N2CCC(C)CC2)c1
70	COc1cccc(S(=O)(=O)c2cnc3cc(Cl)ccc3c2N2CCOCC2)c1

— ChEMBL document CHEMBL4052615, “Discovery of 4-amino-3-arylsulfoquinolines, a novel non-acetylenic chemotype of metabotropic glutamate 5 (mGlu5) receptor negative allosteric modulators” (Eur J Med Chem, 2017)
